In experiment [1] the target is T1, Acetylcholinesterase (Homo sapiens, UniProt P22303). Put plainly: Inhibition of human AChE. Put shortly:
(§1)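 Ellman-type spectrophotometric assay at 412 nm in 100 mM sodium phosphate, 100 mM NaCl, pH 7.3, with DTNB. Enzymes: E. electricus AChE (soluble G4), recombinant T. californica AChE (Pichia pastoris, G4), recombinant human AChE (HEK 293, G2/G4), human plasma BChE (G4). Enzyme (~3 U/mL stock) and inhibitor preincubated 15 min at 25 °C. Acetylthiocholine (AChE) or butyrylthiocholine (BChE) then started the reaction. IC50 in duplicate from ≥4 inhibitor concentrations.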

Experiment [2] deals with Acetylcholinesterase (Torpedo californica, UniProt P04058). Put plainly: Inhibition of Torpedo californica AChE. Also noted: species or system Tetronarce californica. Put shortly:
as §1

In experiment [3] the target is Cholinesterases; ACHE & BCHE (Homo sapiens) (UniProt P06276+P22303). The experiment can be described thus: Selectivity for human BChE over human AChE. In outline: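 Ratio of IC50 for recombinant human AChE to IC50 for human plasma BChE. Both were measured by DTNB absorbance at 412 nm, pH 7.3, after 15 min enzyme–inhibitor preincubation at 25 °C. Acetyl- or butyrylthiocholine served as substrate. Each IC50 in duplicate from ≥4 inhibitor concentrations.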
Chain of Cholinesterases; ACHE & BCHE (Homo sapiens) (P06276 whole entry, looked up): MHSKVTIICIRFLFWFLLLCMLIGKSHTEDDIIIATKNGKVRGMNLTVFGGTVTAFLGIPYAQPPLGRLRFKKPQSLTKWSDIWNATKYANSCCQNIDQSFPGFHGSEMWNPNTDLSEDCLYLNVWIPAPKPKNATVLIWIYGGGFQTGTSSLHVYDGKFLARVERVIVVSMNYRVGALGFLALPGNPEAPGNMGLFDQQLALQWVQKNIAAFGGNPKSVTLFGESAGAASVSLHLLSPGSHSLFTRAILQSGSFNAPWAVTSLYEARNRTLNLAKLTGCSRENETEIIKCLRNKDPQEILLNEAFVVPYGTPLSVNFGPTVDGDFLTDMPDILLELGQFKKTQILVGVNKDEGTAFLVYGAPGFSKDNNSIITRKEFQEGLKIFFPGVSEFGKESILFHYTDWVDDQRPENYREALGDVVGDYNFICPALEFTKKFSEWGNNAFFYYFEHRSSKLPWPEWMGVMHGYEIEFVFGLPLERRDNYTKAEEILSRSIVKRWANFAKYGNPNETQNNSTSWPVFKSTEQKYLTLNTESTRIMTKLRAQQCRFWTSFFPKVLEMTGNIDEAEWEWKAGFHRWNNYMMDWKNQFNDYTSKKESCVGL
Chain of Cholinesterases; ACHE & BCHE (Homo sapiens) (P22303 whole entry, looked up): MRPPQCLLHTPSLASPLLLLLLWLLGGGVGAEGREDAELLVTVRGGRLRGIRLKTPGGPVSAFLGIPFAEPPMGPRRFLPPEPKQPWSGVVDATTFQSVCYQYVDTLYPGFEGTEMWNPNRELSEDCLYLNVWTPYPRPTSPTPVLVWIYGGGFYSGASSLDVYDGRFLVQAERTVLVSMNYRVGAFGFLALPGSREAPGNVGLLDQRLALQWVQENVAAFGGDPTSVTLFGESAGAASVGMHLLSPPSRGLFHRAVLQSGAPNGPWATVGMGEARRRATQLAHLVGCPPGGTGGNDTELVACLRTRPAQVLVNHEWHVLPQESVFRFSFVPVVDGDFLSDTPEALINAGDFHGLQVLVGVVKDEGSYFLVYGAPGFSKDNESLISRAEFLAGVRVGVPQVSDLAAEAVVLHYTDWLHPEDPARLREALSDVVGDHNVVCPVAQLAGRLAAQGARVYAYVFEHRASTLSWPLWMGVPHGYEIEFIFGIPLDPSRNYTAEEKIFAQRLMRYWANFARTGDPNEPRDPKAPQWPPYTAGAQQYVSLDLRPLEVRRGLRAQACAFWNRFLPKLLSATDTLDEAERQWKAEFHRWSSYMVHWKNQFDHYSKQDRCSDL

Experiment [4] concerns the target Acetylcholinesterase (Electrophorus electricus, UniProt O42275). Put plainly: (§2) Inhibition of Electrophorus electricus AChE.
The target of a further experiment is Cholinesterase (Homo sapiens, UniProt P06276). The experiment can be described thus: Inhibition of human plasma BChE. In kind it is cell-free. In outline:
as §1

Experiment [5] addresses Acetylcholinesterase (Electrophorus electricus) (UniProt O42275). The experiment can be described thus: Inhibition of Electrophorus electricus AChE at 100 uM.
The target of experiment [6] is T1, Acetylcholinesterase. Put plainly: Inhibition of human AChE at 100 uM.
The target in experiment [7] is Acetylcholinesterase (Electrophorus electricus) (UniProt O42275). The description is as §2.
Chain of Acetylcholinesterase (Electrophorus electricus) (O42275 24-633 limits assumed): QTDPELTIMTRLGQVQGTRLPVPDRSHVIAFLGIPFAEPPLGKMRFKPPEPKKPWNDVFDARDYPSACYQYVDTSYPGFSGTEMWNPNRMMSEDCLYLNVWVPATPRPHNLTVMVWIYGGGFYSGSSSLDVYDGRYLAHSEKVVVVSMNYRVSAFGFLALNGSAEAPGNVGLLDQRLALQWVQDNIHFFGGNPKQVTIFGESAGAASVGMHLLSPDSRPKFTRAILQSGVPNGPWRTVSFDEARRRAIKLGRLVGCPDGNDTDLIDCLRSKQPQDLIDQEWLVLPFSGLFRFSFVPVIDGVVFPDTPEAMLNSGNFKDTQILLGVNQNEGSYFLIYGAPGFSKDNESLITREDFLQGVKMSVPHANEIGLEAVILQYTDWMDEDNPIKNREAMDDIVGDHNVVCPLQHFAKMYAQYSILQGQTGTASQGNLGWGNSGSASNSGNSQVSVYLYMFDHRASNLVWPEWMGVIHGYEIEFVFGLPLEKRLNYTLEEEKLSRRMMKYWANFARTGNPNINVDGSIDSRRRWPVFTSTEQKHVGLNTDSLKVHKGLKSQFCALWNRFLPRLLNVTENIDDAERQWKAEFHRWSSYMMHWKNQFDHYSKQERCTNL

Each structure is given as a SMILES string. Active and inactive are the calls of the source. The calls are words filed in the database; no cut-off is given here.

Here are results for 18 molecules from ChEMBL document CHEMBL1138205, “Novel heterobivalent tacrine derivatives as cholinesterase inhibitors with notable selectivity toward butyrylcholinesterase” (J Med Chem, 2006).

Chain of Acetylcholinesterase (Torpedo californica, UniProt P04058) (P04058 whole entry): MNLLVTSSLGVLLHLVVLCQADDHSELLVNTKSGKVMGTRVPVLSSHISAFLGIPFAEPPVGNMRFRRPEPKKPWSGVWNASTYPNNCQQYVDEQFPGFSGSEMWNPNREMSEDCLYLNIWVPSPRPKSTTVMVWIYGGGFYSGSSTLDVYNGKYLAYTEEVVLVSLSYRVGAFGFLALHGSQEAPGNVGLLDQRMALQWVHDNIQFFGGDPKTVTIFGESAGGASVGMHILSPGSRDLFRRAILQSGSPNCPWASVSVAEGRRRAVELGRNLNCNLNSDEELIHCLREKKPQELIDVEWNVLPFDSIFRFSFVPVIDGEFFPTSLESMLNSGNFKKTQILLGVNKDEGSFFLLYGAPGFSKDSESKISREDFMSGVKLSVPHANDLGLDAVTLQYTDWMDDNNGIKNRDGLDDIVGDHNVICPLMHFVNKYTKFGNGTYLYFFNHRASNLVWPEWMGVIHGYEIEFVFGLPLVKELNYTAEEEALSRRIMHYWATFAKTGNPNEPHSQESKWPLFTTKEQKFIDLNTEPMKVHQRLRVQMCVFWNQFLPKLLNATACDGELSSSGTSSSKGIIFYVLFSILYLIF
Chain of Acetylcholinesterase (Electrophorus electricus, UniProt O42275) (O42275 whole entry): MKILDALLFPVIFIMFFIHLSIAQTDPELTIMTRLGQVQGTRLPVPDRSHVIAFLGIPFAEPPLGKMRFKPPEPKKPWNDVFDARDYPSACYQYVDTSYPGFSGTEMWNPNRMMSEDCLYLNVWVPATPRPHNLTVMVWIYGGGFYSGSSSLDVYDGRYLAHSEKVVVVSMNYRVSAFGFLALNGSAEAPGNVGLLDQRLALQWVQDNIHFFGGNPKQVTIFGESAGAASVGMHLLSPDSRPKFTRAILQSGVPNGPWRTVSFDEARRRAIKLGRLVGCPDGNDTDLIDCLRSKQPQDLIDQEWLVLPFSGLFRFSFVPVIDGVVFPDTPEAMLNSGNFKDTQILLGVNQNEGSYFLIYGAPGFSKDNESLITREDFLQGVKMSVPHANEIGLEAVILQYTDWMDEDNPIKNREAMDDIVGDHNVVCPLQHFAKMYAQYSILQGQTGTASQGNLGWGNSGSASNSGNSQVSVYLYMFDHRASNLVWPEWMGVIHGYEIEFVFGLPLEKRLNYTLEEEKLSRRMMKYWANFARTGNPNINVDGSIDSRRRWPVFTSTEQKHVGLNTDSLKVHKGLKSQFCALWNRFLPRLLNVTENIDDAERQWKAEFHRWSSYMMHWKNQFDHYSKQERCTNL
Chain of Cholinesterase (P06276 whole entry): as the sequence (P06276 whole entry, looked up) above
T1 sequence (P22303 whole entry): as the sequence (P22303 whole entry, looked up) above

For `COc1cc(C(=O)NNc2c3c(nc4ccccc24)CCCC3)cc(OC)c1OC`, the IC50 (in general, the point on the concentration scale where inhibition reaches its midpoint) turned out to be 386 nM against Acetylcholinesterase [1], 21.1 nM against Acetylcholinesterase [2], 2260 nM against Acetylcholinesterase [4] and 1.7 nM against Cholinesterase. The Ratio IC50 in experiment [3] came out at 227.
For the molecule `COc1cc(CCC(=O)NCCCCC(=O)NNc2c3c(nc4ccccc24)CCCC3)cc(OC)c1OC`, the IC50 against Acetylcholinesterase [1] worked out at 59 nM; against Acetylcholinesterase [2], 102 nM; against Acetylcholinesterase [4] it was 54.7 nM; against Cholinesterase it was 0.139 nM. Moreover, in experiment [3], the Ratio IC50 is 424.
For the molecule `COc1cc(CCC(=O)NCCC(=O)NNc2c3c(nc4ccccc24)CCCC3)cc(OC)c1OC`, the IC50 worked out at 135 nM against Acetylcholinesterase [1], 68.9 nM against Acetylcholinesterase [2], 102 nM at Acetylcholinesterase [4] and 6.03 nM against Cholinesterase. The Ratio IC50 in experiment [3] amounted to 22.4.
Turning to `COc1cc(C(=O)NCCC(=O)NNc2c3c(nc4ccccc24)CCCC3)cc(OC)c1OC`, the IC50 on Acetylcholinesterase [1] was determined as 89.2 nM; against Acetylcholinesterase [2], 49.5 nM; on Acetylcholinesterase [4], 100 nM; at Cholinesterase, 12.8 nM. Further, the Ratio IC50 in experiment [3] amounted to 6.97.
Consider `COc1cc(CCC(=O)NNc2c3c(nc4ccccc24)CCCC3)cc(OC)c1OC`, for which the IC50 on Acetylcholinesterase [1] was 365 nM; at Acetylcholinesterase [2] it was 40.1 nM; against Cholinesterase, 12.1 nM. Moreover, the Ratio IC50 in experiment [3] is 30.2.
On to `COc1cc(C(=O)NCC(=O)NNc2c3c(nc4ccccc24)CCCC3)cc(OC)c1OC`, for which the IC50 at Acetylcholinesterase [1] amounted to 51.6 nM; at Acetylcholinesterase [2], 163 nM; at Acetylcholinesterase [4] it was 104 nM; on Cholinesterase it was 27.6 nM. Also, the Ratio IC50 in experiment [3] was 1.87.
On to `CCN(CC)C(C)C(=O)N1c2ccccc2Sc2ccccc21` (stereo not drawn), for which the IC50 at Acetylcholinesterase [2] amounted to 34700 nM; at Cholinesterase, 3370 nM. Also, in experiment [3], the Ratio IC50 stood at 12000. For the same molecule, the outcome (in experiment [5]; on Acetylcholinesterase [6]) was inactive.
Turning to `COc1cc(C(=O)NCCCC(=O)NNc2c3c(nc4ccccc24)CCCC3)cc(OC)c1OC`, the 50% inhibitory concentration (IC50) against Acetylcholinesterase [1] turned out to be 241 nM; on Acetylcholinesterase [2] it was 26.3 nM; on Acetylcholinesterase [4] it was 60.5 nM; against Cholinesterase, 7.13 nM. The Ratio IC50 in experiment [3] amounted to 33.8.
On to `COc1cc(C(=O)NCCCCCCC(=O)NNc2c3c(nc4ccccc24)CCCC3)cc(OC)c1OC`, for which the IC50 on Acetylcholinesterase [1] amounted to 5.65 nM; on Acetylcholinesterase [2], 25.2 nM; on Acetylcholinesterase [4], 9.76 nM; against Cholinesterase, 0.523 nM. Further, the Ratio IC50 in experiment [3] stood at 10.8.
For `NNc1c2c(nc3ccccc13)CCCC2`, on Acetylcholinesterase [4], half-maximal inhibition (IC50) was put at 13000 nM.
`COc1cc(C(=O)NCCCCCC(=O)NNc2c3c(nc4ccccc24)CCCC3)cc(OC)c1OC`: the IC50 at Acetylcholinesterase [1] was found to be 18.2 nM; on Acetylcholinesterase [2], 55.7 nM; against Acetylcholinesterase [4], 20.1 nM; against Cholinesterase it was 0.969 nM. Also, in experiment [3], the Ratio IC50 was found to be 18.8.
In the case of `COc1cc(C(=O)NCCCCC(=O)NNc2c3c(nc4ccccc24)CCCC3)cc(OC)c1OC`, the IC50 against Acetylcholinesterase [1] was found to be 17 nM; against Acetylcholinesterase [2], 18.1 nM; on Acetylcholinesterase [4], 20.2 nM; at Cholinesterase, 1.68 nM. The Ratio IC50 in experiment [3] was 10.1.
Consider `COc1cc(C(=O)NCCCCCCCC(=O)NNc2c3c(nc4ccccc24)CCCC3)cc(OC)c1OC`, for which the IC50 at Acetylcholinesterase [1] was found to be 5.24 nM; against Acetylcholinesterase [2], 17.2 nM; on Acetylcholinesterase [4], 3.25 nM; against Cholinesterase, 0.293 nM. Moreover, the Ratio IC50 in experiment [3] is 17.9. In addition, the Activity in experiment [7] was 3.23 nM.
As for `COc1cc(CCC(=O)NCC(=O)NNc2c3c(nc4ccccc24)CCCC3)cc(OC)c1OC`, the IC50 on Acetylcholinesterase [1] worked out at 40.7 nM; on Acetylcholinesterase [2], 40.1 nM; against Acetylcholinesterase [4], 122 nM; at Cholinesterase, 24 nM. Besides, in experiment [3], the Ratio IC50 worked out at 1.7.
As to `COc1cc(CCC(=O)NCCCC(=O)NNc2c3c(nc4ccccc24)CCCC3)cc(OC)c1OC`, the IC50 came to 72.1 nM on Acetylcholinesterase [1], 158 nM against Acetylcholinesterase [2], 52.1 nM on Acetylcholinesterase [4] and 0.226 nM against Cholinesterase. Moreover, the Ratio IC50 in experiment [3] is 319.
On to `COc1cc(C(=O)NCCCCCCCC(=O)NN)cc(OC)c1OC`, for which, at Acetylcholinesterase [4], the IC50 stood at 18000 nM.
Regarding `COc1cc(CCC(=O)NCCCCCC(=O)NNc2c3c(nc4ccccc24)CCCC3)cc(OC)c1OC`, the IC50 against Acetylcholinesterase [1] was found to be 8.39 nM; at Acetylcholinesterase [2], 39.8 nM; against Acetylcholinesterase [4], 20.2 nM; at Cholinesterase, 0.141 nM. The Ratio IC50 in experiment [3] was determined as 59.5.
For `CCOCC(=O)CCCCCCCNC(=O)c1cc(OC)c(OC)c(OC)c1`, the IC50 against Acetylcholinesterase [4] was greater than 250000 nM.
